Laboratory results from ChEMBL document CHEMBL4190366, “Discovery and synthesis of novel Wogonin derivatives with potent antitumor activity in vitro” (Eur J Med Chem, 2017).

Columns and labels:
A549 = experiment: Cytotoxicity in human A549 cells assessed as reduction in cell viability incubated for 72 hrs by MTT assay; conditions: A549, 72 h
MCF7 = experiment: Cytotoxicity in human MCF7 cells assessed as reduction in cell viability incubated for 72 hrs by MTT assay; type: functional, cell-based; conditions: MCF7, 72 h
In short: (§1)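 Cells pre-incubated 24 h at 37 °C, 5% CO2, then exposed to a range of compound concentrations for 72 h. Viability read as mitochondrial MTT-to-formazan conversion, absorbance at 570 nm.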

B16 = experiment: Cytotoxicity in mouse B16 cells assessed as reduction in cell viability incubated for 72 hrs by MTT assay; type: functional, cell-based; conditions: B16, 72 h; in short: as §1
HepG2 = experiment: Cytotoxicity in human HepG2 cells assessed as reduction in cell viability incubated for 72 hrs by MTT assay; type: functional, cell-based; conditions: HepG2, 72 h; in short: as §1

| SMILES | IC50 (A549) [µM] | IC50 (MCF7) [µM] | IC50 (B16) [µM] | IC50 (HepG2) [µM] |
| --- | --- | --- | --- | --- |
| Cc1ccc(COc2cc(O)c3c(=O)cc(-c4ccccc4)oc3c2OCCCCN2CCN(C)CC2)cc1 | 3.2 | 2.22 | 3.29 | 5.09 |
| O=c1cc(-c2ccccc2)oc2c(OCCCCN3CCCC3)c(OCc3ccccc3)cc(O)c12 | 1.1 | 1.89 | 3.21 | 4.66 |
| CN(C)CCCCOc1c(OCc2ccccc2)cc(O)c2c(=O)cc(-c3ccccc3)oc12 | 1.09 | 3.21 | 3.22 | 2.09 |
| COc1c(OCCCCN2CCN(C)CC2)cc(O)c2c(=O)cc(-c3ccc(C)cc3)oc12 | 3.81 | 4.02 | 5.43 | 1 |
| CN1CCN(CCCOc2c(OCc3ccccc3)cc(O)c3c(=O)cc(-c4ccccc4)oc23)CC1 | 3.94 | 1.02 | 3.76 | 3.11 |
| O=c1cc(-c2ccccc2)oc2c(OCCCN(CCO)CCO)c(OCc3ccccc3)cc(O)c12 | 3.15 | 4.23 | 6.89 | 3.55 |
| CN1CCN(CCCCOc2c(OCc3cccs3)cc(O)c3c(=O)cc(-c4ccccc4)oc23)CC1 | 2.1 | 3.18 | 2.12 | 4.56 |
| COc1c(OCCCCN2CCN(C)CC2)cc(O)c2c(=O)cc(-c3ccc(Cl)cc3)oc12 | 1.43 | 3.21 | 2.09 | 3.75 |
| COc1ccc(-c2cc(=O)c3c(O)cc(OCCCCN4CCN(C)CC4)c(OC)c3o2)cc1 | 2.32 | 3.98 | 4.1 | 4.2 |
| O=c1cc(-c2ccccc2)oc2c(OCCCN3CCCC3)c(OCc3ccccc3)cc(O)c12 | 4.72 | 2.23 | 7.98 | 2.66 |
| COc1c(OCCCCN2CCN(C)CC2)cc(O)c2c(=O)cc(-c3ccc(F)cc3)oc12 | 2.22 | 3.86 | 4.32 | 2.81 |
| CN1CCN(CCCCOc2c(OCc3nc4ccccc4s3)cc(O)c3c(=O)cc(-c4ccccc4)oc23)CC1 | 1.06 | 4.85 | 2.78 | 5.44 |
| COc1c(O)cc(O)c2c(=O)cc(-c3ccccc3)oc12 [WOGONIN] | 20.1 | 28 | 26.4 | 19.5 |
| COc1c(OCCCCN2CCN(C)CC2)cc(O)c2c(=O)cc(-c3cccc(F)c3)oc12 | 2.09 | 2.89 | 4.52 | 2.58 |
| CN1CCN(CCCCOc2c(OCc3nc4ccccc4o3)cc(O)c3c(=O)cc(-c4ccccc4)oc23)CC1 | 3.87 | 4.98 | 2.08 | 4.11 |
| O=c1cc(-c2ccccc2)oc2c(OCCCCN3CCOCC3)c(OCc3ccccc3)cc(O)c12 | 6.6 | 9.9 | 5.41 | 3.29 |
